Compound activity as filed in PubChem BioAssay.
OX1R antag-1 – antagonists of human orexin 1 receptor (OX1R) | OX1R-expressing cells, FRET antagonist read-out | inhibition, % at 6.6 µM | O43613 | AID 485270 | 1.8% of 330,000 active; in the data active = inhibition mostly above about 38%, no sharp cut-off; inactive = mostly below about 40%;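 note: 0% = agonist challenge alone and 100% = reference antagonist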
Target sequence (O43613 whole entry, looked up): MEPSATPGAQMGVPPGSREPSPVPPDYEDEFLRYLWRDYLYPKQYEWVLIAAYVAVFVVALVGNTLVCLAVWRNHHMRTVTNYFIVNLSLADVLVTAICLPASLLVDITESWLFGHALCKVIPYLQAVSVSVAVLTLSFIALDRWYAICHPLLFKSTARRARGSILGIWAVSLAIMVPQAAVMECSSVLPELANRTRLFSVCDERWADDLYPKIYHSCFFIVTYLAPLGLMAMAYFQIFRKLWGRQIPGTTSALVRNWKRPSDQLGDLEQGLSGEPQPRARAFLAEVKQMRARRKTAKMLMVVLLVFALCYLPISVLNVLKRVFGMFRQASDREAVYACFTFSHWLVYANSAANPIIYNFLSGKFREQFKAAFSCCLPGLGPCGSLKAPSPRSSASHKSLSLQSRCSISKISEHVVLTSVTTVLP
OX1R antag-2 – blocks the human orexin 1 receptor. 0.43% of 330,000 active. CHO/OX1R cells, Fluo-8 calcium fluorescence, orexin A. O43613. inhibition, % at 5 µM. AID 434989;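 active = inhibition above its plate's threshold, mean inhibition of all tested compounds on the plate plus 3 SD, cut at about 37% in these data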;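 note: 0% = orexin A challenge wells and 100% = SB-334867-A antagonist wells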
TAAR1 antagonist – antagonists of human TAAR1; Q96RJ0; CHO RD-HGA16 TAAR1, Fluo-8 calcium fluorescence, antagonist; inhibition, % at 3 µM; 1.5% of 360,000 active; AID 624466;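 active = inhibition above a per-plate cutoff, the mean inhibition of test compounds on that plate plus 3 SD, cut at about 49% in these data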;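 note: 0% = DMSO plus EC80 beta-PEA response and 100% = DMSO alone without agonist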
Target sequence (Q96RJ0 whole entry, looked up): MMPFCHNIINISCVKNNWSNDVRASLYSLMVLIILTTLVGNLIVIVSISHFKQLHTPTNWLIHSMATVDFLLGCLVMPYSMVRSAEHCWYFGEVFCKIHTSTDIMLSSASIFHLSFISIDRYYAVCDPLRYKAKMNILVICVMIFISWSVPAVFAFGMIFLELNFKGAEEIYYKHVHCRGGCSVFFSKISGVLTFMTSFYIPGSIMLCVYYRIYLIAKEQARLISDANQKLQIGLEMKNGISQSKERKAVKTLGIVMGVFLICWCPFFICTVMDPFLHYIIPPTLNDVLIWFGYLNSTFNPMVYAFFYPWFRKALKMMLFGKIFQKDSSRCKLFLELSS
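Test system: CHO RD-HGA16 cells bearing hTAAR1 | Reagent: β-PEA, EC80 | Compound dosing: 3 µM, single point | Schedule: Dye loading 75 min at 37 °C, then 30 min room temperature | Signal: Calcium fluorescence with Fluo-8 | Evaluation: Percent inhibition of PEA-evoked calcium signal, max/basal emission ratio | Control set: DMSO-only wells and EC80 β-PEA-stimulated wells | Repeats: Singlicate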
GPR7 antagonist – blocks human GPR7 receptor signaling; AID 1861; inhibition, % at 4.4 µM; 1.1% of 290,000 active; GPR7-expressing cells, fluorescence antagonist assay; in the data active = inhibition above about 16%, passing the limit was not always enough;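 note: cells stimulated with the agonist NPW; 0% = agonist with vehicle and 100% = vehicle without agonist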
CHO parental Ca – signal in parental CHO cells, OX1R antagonist counter-screen; parental CHO-K1, ATP-induced calcium, Fluo-8 fluorescence; inhibition, % at 5.6 µM; 0.63% of 330,000 active; AID 463079;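 active = inhibition above that plate's mean sample inhibition plus 3 SD, cut at about 26% in these data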;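 note: 0% = ATP-challenged DMSO wells and 100% = DMSO wells without ATP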
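Material: Parental CHO cells | Reagent: ATP | Compound dosing: Single nominal dose of 5.6 µM per compound | Detection: Intracellular calcium via Fluo-8 no-wash fluorescent dye | Read-out: % inhibition of ATP-induced calcium mobilization | Benchmarks: Low control ATP plus DMSO, high control DMSO only | Replicates: Singlicate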
TAAR1 agonist – human TAAR1 agonism | CHO RD-HGA16 TAAR1, Fluo-8 calcium fluorescence; vehicle wells 0%, saturating PEA agonist 100% | 0.99% of 360,000 active | AID 624467 | Q96RJ0 | activation, % at 3 µM;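 active = activation above the mean activation of all test compounds in the run plus 3 SD, cut at about 38% in these data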
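Assay system: CHO-derived RD-HGA16 cells with stable Gα16 and human TAAR1; timing: 17-24 h seeding, 75 min 37 °C dye, 30 min RT; read-out: % activation from peak over basal fluorescence ratio, DMSO-to-PEA scaled; measured by: kinetic Fluo-8 calcium fluorescence; benchmarks: low control DMSO, high control PEA (EC100); doses: 3 µM single concentration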
GPR7 antag conf – confirmation of human GPR7 antagonists; AID 1952; shares compounds with GPR7 antagonist; GPR7-expressing cells, calcium fluorescence antagonist mode; inhibition, % at 4.4 µM; 52% of 2,400 active; in the data active = inhibition above about 24%;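 note: stimulated with the GPR7 agonist NPW; 0% = agonist plus vehicle and 100% = vehicle alone without agonist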
MCHR1 antag – counter-screen for GPR7 antagonists: antagonists of human MCHR1. inhibition, % at 4.4 µM. AID 2148. 62% of 2,400 active. MCHR1-expressing cells, fluorescence antagonist assay. shares compounds with GPR7 antagonist; in the data active = inhibition above about 22%;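 note: 0% = vehicle with agonist and 100% = vehicle without agonist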
Starred values were filed as active, the others as inactive. An excerpt weighted towards active compounds, which were near 4.6% of everything screened.

How did Cc1nn(Cc2ccc(F)cc2)c(C)c1NC(=O)c1cnn2c1NC(c1ccccc1)CC2C(F)(F)F (configuration not stated) do in these assays?
OX1R antag-1: 5.0; OX1R antag-2: -5.8; GPR7 antagonist: 23.5*; CHO parental Ca: 8.8; GPR7 antag conf: 18.0; MCHR1 antag: 11.3

Results for O=C(Nc1ccc(Br)cc1)Nc1ccccc1F ?
OX1R antag-1: 26.4; OX1R antag-2: -5.6; TAAR1 antagonist: 12.3; GPR7 antagonist: 28.2*; CHO parental Ca: 5.3; TAAR1 agonist: 16.4; GPR7 antag conf: 59.1*; MCHR1 antag: 65.4*

How did CCOc1ccccc1CN1CCN(CC2=Cc3cc(OC)ccc3OC2)CC1CCO (configuration not stated) do in these assays?
OX1R antag-1: 13.3; OX1R antag-2: -30.7; TAAR1 antagonist: -20.7; GPR7 antagonist: 31.3*; CHO parental Ca: -21.6; TAAR1 agonist: 0.6; GPR7 antag conf: 1.4; MCHR1 antag: 3.4

How did Brc1cc2c(cc1/C=N/Nc1nc(N3CCCCC3)nc(N3CCCCC3)n1)OCO2 do in these assays?
GPR7 antagonist: 25.3*; GPR7 antag conf: -27.6; MCHR1 antag: -4.5

How did CCCCCCN1C=CC(=C/C=C(\C#N)C(=O)OCC)C=C1 do in these assays?
OX1R antag-1: 17.8; OX1R antag-2: 99.2*; TAAR1 antagonist: 59.7*; GPR7 antagonist: 29.6*; CHO parental Ca: 73.8*; TAAR1 agonist: 113.7*; GPR7 antag conf: 46.5*; MCHR1 antag: 63.7*

How did COc1ccc(C(=O)NC(=S)Nc2ccc(N3CCOCC3)cc2)cc1Cl do in these assays?
OX1R antag-1: 25.0; OX1R antag-2: -34.7; TAAR1 antagonist: 7.3; GPR7 antagonist: -2.3; CHO parental Ca: -5.5; TAAR1 agonist: 4.3

How did Cc1ccccc1NC(=O)Nc1ccc(C(F)(F)F)cc1 do in these assays?
OX1R antag-1: 33.4; OX1R antag-2: -0.3; TAAR1 antagonist: -10.1; GPR7 antagonist: 54.5*; CHO parental Ca: 24.7; TAAR1 agonist: 7.3; GPR7 antag conf: 69.0*; MCHR1 antag: 52.4*

What do the screens show for `O=c1[nH][nH]c(C(F)(F)F)c1C=NCc1ccc(Cl)cc1`?
OX1R antag-1: 14.6; OX1R antag-2: -13.5; TAAR1 antagonist: 8.7; GPR7 antagonist: -12.2; CHO parental Ca: -5.0; TAAR1 agonist: 23.6

Results for CCc1nnc(NC(=O)c2cccc(S(=O)(=O)N3CCN(C)CC3)c2)s1 ?
TAAR1 antagonist: -8.6; TAAR1 agonist: 3.6

How did CCOC(=O)c1c(NC(=O)CSc2ncccn2)sc2c1CCN(Cc1ccccc1)C2 do in these assays?
TAAR1 antagonist: 16.2; GPR7 antagonist: 26.9*; TAAR1 agonist: 5.2; GPR7 antag conf: 21.7; MCHR1 antag: 50.7*

How did COC(=O)CSc1nc2ccc(NC(=O)CSc3nnnn3Cc3ccccc3)cc2s1 do in these assays?
OX1R antag-1: 62.2; OX1R antag-2: 51.4*; TAAR1 antagonist: 43.8; GPR7 antagonist: 37.0*; CHO parental Ca: 51.4*; TAAR1 agonist: 22.2; GPR7 antag conf: 63.8*; MCHR1 antag: 54.7*

What do the screens show for `C/C(=N\NC(=O)c1cc(C2CC2)nc2ccccc12)c1ccc(O)cc1O`?
OX1R antag-1: 11.0; OX1R antag-2: -17.6; TAAR1 antagonist: -5.5; GPR7 antagonist: -7.3; CHO parental Ca: -16.8; TAAR1 agonist: -2.4

What do the screens show for `COc1ccc(/C=C2\SC(=O)N(CC(=O)Nc3cccnc3)C2=O)cc1OC`?
OX1R antag-1: 16.6; OX1R antag-2: -10.7; TAAR1 antagonist: -10.2; GPR7 antagonist: -0.6; CHO parental Ca: -7.4; TAAR1 agonist: 4.2

Results for COc1cc(Cl)ccc1OC1(C)CCN(Cc2ccccc2OC(F)F)C1 (configuration not stated) ?
TAAR1 antagonist: -28.8; TAAR1 agonist: 5.8

Results for CCOC(=O)CSC1=NC(=O)/C(=C/c2ccc(OC)cc2)S1 ?
OX1R antag-1: 39.6; OX1R antag-2: 3.0; GPR7 antagonist: 29.4*; CHO parental Ca: -3.1; GPR7 antag conf: 72.3*; MCHR1 antag: 72.2*

What do the screens show for `COC(=O)[C@@]1(Cc2ccc(F)cc2)[C@H]2c3cc(C(=O)N4CCCC4)n(Cc4ccc(C(F)(F)F)nc4)c3C[C@H]2CN1C(=O)c1ccccc1`?
OX1R antag-1: 19.4; OX1R antag-2: -15.7; TAAR1 antagonist: 8.3; GPR7 antagonist: 28.8*; CHO parental Ca: -21.7; TAAR1 agonist: 12.6; GPR7 antag conf: 38.9*; MCHR1 antag: 22.2*

What do the screens show for `Cc1ccc(NC(=O)/C(=C\c2cccnc2)NC(=O)c2ccccc2)cc1`?
OX1R antag-1: 6.1; OX1R antag-2: 0.2; TAAR1 antagonist: -10.6; GPR7 antagonist: -8.0; CHO parental Ca: 0.2; TAAR1 agonist: -0.5

Results for COc1ccc(OC(=O)c2ccc(OC)c(S(=O)(=O)N3CCOCC3)c2)cc1 ?
TAAR1 antagonist: 22.4; GPR7 antagonist: -8.7; TAAR1 agonist: 11.2

What do the screens show for `CCOC(=O)c1nnn2c1nc(Nc1cccc(C(F)(F)F)c1)c1ccccc12`?
OX1R antag-1: 8.4; OX1R antag-2: -6.8; TAAR1 antagonist: -32.3; GPR7 antagonist: -14.0; CHO parental Ca: -7.0; TAAR1 agonist: 5.1

How did Cc1ccccc1NC(=O)c1cc2ccccc2o1 do in these assays?
OX1R antag-1: -4.9; OX1R antag-2: -16.2; TAAR1 antagonist: 2.5; GPR7 antagonist: -10.6; CHO parental Ca: -7.7; TAAR1 agonist: 1.4

Results for CC(C)Oc1ccc(S(=O)(=O)N2CCOCC2)cc1NC(=O)CC1OC(=O)c2ccccc21 (configuration not stated) ?
OX1R antag-1: 15.3; OX1R antag-2: -28.7; TAAR1 antagonist: 2.6; CHO parental Ca: -7.9; TAAR1 agonist: 0.3

How did Cc1ccc(NC(=O)C2CCN(S(=O)(=O)c3cccs3)CC2)cc1 do in these assays?
OX1R antag-1: -2.9; OX1R antag-2: -20.6; TAAR1 antagonist: 19.1; GPR7 antagonist: 0.4; CHO parental Ca: -4.2; TAAR1 agonist: 1.1
